Assay results reported in ChEMBL document CHEMBL3769316, “Discovery of novel heteroarylmethylcarbamodithioates as potent anticancer agents: Synthesis, structure-activity relationship analysis and biological evaluation” (Eur J Med Chem, 2016).
Active and inactive are the calls of the source. The calls are words filed in the database; no cut-off is given here.

Assays:
Assay type in all cases: functional, cell-based
[1] = Cytotoxicity against human Bel7402 cells after 72 hrs by alamar blue assay; conditions: Bel-7402, 72 h
How it was run: (§1)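 Cells seeded and cultured overnight, then exposed to compound at varying concentrations for 72 h. Cells were then incubated 2-4 h in medium containing 10% Alamar blue, and fluorescence was read at ex 530/em 590 nm. Dose-response curves used at least five concentrations, and IC50 (50% growth inhibition) was taken from these curves. Culture was at 37 °C.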

[2] = Cytotoxicity against human HL60 cells after 72 hrs by alamar blue assay; conditions: HL-60, 72 h; how it was run: as §1
[3] = tested on: SK-BR-3; test: Cytotoxicity against human SK-BR-3 cells after 72 hrs by alamar blue assay; conditions: SK-BR-3, 72 h; how it was run: as §1
[4] = tested on: MDA-MB-468; test: Cytotoxicity against human MDA-MB-468 cells after 72 hrs by alamar blue assay; conditions: MDA-MB-468, 72 h; how it was run: as §1
[5] = tested on: PC-3; test: Induction of mitotic arrest in human PC3 cells assessed as increase in histone H3 phosphorylation at Ser10 at 40 nM after 24 hrs by Western blot method
How it was run: (§2)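 PC-3 cells were treated 24 h with compound (0.5-4 µM) or taxol (40 nM) as positive control, then lysed in RIPA with PMSF and protease inhibitors. Lysates were run on SDS-PAGE and transferred to PVDF, which was blocked with 5% milk for 1 h. Membranes were probed overnight at 4 °C for MPM-2 (1:1000), phospho-H3 (1:600) or β-actin (1:1000), followed by HRP secondary and chemiluminescence.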

[6] = tested on: PC-3; test: Induction of mitotic arrest in human PC3 cells assessed as increase in MPM-2 level at 40 nM after 24 hrs by Western blot method; how it was run: as §2
[7] = tested on: PC-3; test: Induction of mitotic arrest in human PC3 cells assessed as increase in multipolar spindle formation at 40 nM after 6 hrs using DAPI staining by immunofluorescence-based laser scanning confocal microscopy
How it was run: (§3)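 PC-3 cells on confocal dishes were exposed 6 h to compound (2 µM) or taxol (40 nM), then fixed in 4% paraformaldehyde overnight at 4 °C and blocked. They were stained overnight at 4 °C with anti-β-tubulin and anti-γ-tubulin (1:100 each), then 1 h with Alexa Fluor 488/647 secondaries, and co-stained for DNA. Spindles and centrosomes were imaged by confocal microscopy.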

[8] = tested on: PC-3; test: Induction of mitotic arrest in human PC3 cells assessed as increase in supernumerary centrosome formation at 40 nM after 6 hrs using DAPI staining by immunofluorescence-based laser scanning confocal microscopy; how it was run: as §3

Compound | IC50 [1] [µM] | IC50 [2] [µM] | IC50 [3] [µM] | IC50 [4] [µM] | Activity [5] | Activity [6] | Activity [7] | Activity [8]
N#CCCSC(=S)NCc1cnc2ccccc2c1 | 96.4 | 5.18 |  |  |  |  |  | 
CCCCOC(=O)CCSC(=S)NCc1cccnc1 | 6.35 |  | 4.46 | 12.8 |  |  |  | 
CCOP(=O)(CCSC(=S)NCc1cccnc1)OCC | 50.8 |  | 51 | 60.4 |  |  |  | 
S=C(NCc1cccnc1)SCCc1nc(-c2ccccc2)no1 | 2.8 |  | 1.29 | 10.1 |  |  |  | 
S=C(NCc1cccnc1)SCCc1nnn[nH]1 | 57.7 |  | > 100 | > 100 |  |  |  | 
N#CCCSC(=S)NCc1cccnc1 | 1.03 | 0.74 | 2.84 | 9.53 |  |  |  | 
S=C(NCc1cccnc1)SCCc1nnc(-c2cc[nH]c2)o1 | 1.17 |  | 0.82 | 2.04 |  |  |  | 
S=C(NCc1cccnc1)SCCc1nnc(-c2cccnc2)o1 | 1.37 |  | 0.8 | 3.16 |  |  |  | 
FC(F)(F)c1ccc(-c2nnc(CCSC(=S)NCc3cccnc3)o2)cc1 | 1.22 |  | 2.4 | 5.49 |  |  |  | 
O=S(=O)(O)CCCSC(=S)NCc1cccnc1 | 6.59 |  | 6.77 | 11.1 |  |  |  | 
CC1(C)OB(CCCSC(=S)NCc2cccnc2)OC1(C)C | 4.27 |  | 6.82 | 6.62 |  |  |  | 
Fc1ccccc1-c1nnc(CCSC(=S)NCc2cccnc2)o1 | 5.54 |  | 4.69 | 3.42 |  |  |  | 
S=C(NCc1cccnc1)SCCc1nnc(-c2ccc3ccccc3n2)o1 | 1.95 |  | 0.79 | 3.5 |  |  |  | 
Cn1cccc1CNC(=S)SCCC#N | 227 | 282 |  |  |  |  |  | 
Cc1c(CNC(=S)SCCC#N)cnn1-c1ccccc1 | 24.9 | 6.05 |  |  |  |  |  | 
S=C(NCc1cccnc1)SCCc1nnc(-c2ccc(Cl)cc2)o1 | 1.26 |  | 0.86 | 1.98 |  |  |  | 
S=C(NCc1cccnc1)SCCc1nnc(-c2ccsc2)o1 | 1.23 |  | 1.03 | 3.26 |  |  |  | 
S=C(NCc1cccnc1)SCCc1nnc(-c2cnccn2)o1 | 1.43 |  | 1.29 | 1.71 |  |  |  | 
S=C(NCc1cccnc1)SCCc1nc2ccccc2[nH]1 | 9.3 |  | 1.69 | 11.5 |  |  |  | 
N#CCCSC(=S)NCc1nnc(-c2ccccc2)s1 | 18.7 | 11.8 |  |  |  |  |  | 
S=C(NCc1cccnc1)SCCc1nnc(-c2cc3ccccc3s2)o1 | 6.89 |  | 5.32 | 6.77 |  |  |  | 

Compound | IC50 [1] [µM] | IC50 [2] [µM] | IC50 [3] [µM] | IC50 [4] [µM] | Activity [5] | Activity [6] | Activity [7] | Activity [8]
COc1ccc(-c2nnc(CCSC(=S)NCc3cccnc3)o2)cc1 | 1.54 |  | 2.96 | 5.22 |  |  |  | 
S=C(NCc1cccnc1)SCCc1nnc(-c2ccc3ncccc3c2)o1 | 1.79 |  | 0.85 | 1.69 |  |  |  | 
Cc1cc(CNC(=S)SCCC#N)n(C)n1 | 4.26 | 4.17 |  |  |  |  |  | 
Cc1nc(-c2ccccc2)oc1CNC(=S)SCCC#N | 17.9 | 7.88 |  |  |  |  |  | 
O=C(CCSC(=S)NCc1cccnc1)NCc1ccccc1 | > 100 |  | > 100 | > 100 |  |  |  | 
S=C(NCc1cccnc1)SCCc1nnc(-c2cccs2)o1 | 1.34 |  | 1.07 | 3.41 |  |  |  | 
S=C(NCc1cccnc1)SCCc1nnc(-c2ccco2)o1 | 1.59 |  | 0.81 | 3.32 |  |  |  | 
N#CCCSC(=S)NCc1cncs1 | 296 | 109 |  |  |  |  |  | 
CC(=O)O[C@H]1C(=O)[C@@]2(C)[C@H]([C@H](OC(=O)c3ccccc3)[C@]3(O)C[C@H](OC(=O)[C@H](O)[C@@H](NC(=O)c4ccccc4)c4ccccc4)C(C)=C1C3(C)C)[C@]1(OC(C)=O)CO[C@@H]1C[C@@H]2O |  |  |  |  | Active | Active | Active | Active
N#CCCSC(=S)NCc1nnc(-c2ccccc2)o1 | 25.7 | 14.2 |  |  |  |  |  | 
CN1CCOc2cc(CNC(=S)SCCC#N)cnc21 | 327 | 82.8 |  |  |  |  |  | 
Cc1cc(-c2nnc(CCSC(=S)NCc3cccnc3)o2)no1 | 1.68 |  | 1.73 | 6.14 |  |  |  | 
N#CCCSC(=S)NCc1cnc(N2CCOCC2)nc1 | 22.4 | 5.03 |  |  |  |  |  | 
OCCSC(=S)NCc1cccnc1 | 3.65 |  | 1.32 | 6.61 |  |  |  | 
NC(=O)CCSC(=S)NCc1cccnc1 | 3.33 |  | 1.16 | 4.63 |  |  |  | 
S=C(NCc1cccnc1)SCCn1nc2ccccc2n1 | 2.66 |  | 0.98 | 11.6 |  |  |  | 
S=C(NCc1cccnc1)SCCc1nc2ccccc2o1 | 2.88 |  | 0.82 | 4.3 |  |  |  | 
O=[N+]([O-])c1ccc(-c2nnc(CCSC(=S)NCc3cccnc3)o2)cc1 | 1.84 |  | 1.54 | 4.6 |  |  |  | 
S=C(NCc1cccnc1)SCCc1nc2ccccc2s1 | 3.56 |  | 1.39 | 9.71 |  |  |  | 
CC(=O)CCSC(=S)NCc1cccnc1 | 3.43 |  | 1.12 | 4.22 |  |  |  | 
O=C(O)CCSC(=S)NCc1cccnc1 | 7.42 |  | 7.97 | 9.32 |  |  |  | 
